PMI act hi M6P: PMI (human) activation, high substrate; P34949; coupled PMI enzyme assay, resazurin fluorescence, 20 min; stronger effect = higher value; 1 = untreated enzyme, 0 = substrate-free blank; activation factor at 20 µM; 190,000 tested, 0.34% active; AID 1216;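 active means activation factor of 2 or more at 20 µM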
Target sequence (P34949 whole entry, looked up): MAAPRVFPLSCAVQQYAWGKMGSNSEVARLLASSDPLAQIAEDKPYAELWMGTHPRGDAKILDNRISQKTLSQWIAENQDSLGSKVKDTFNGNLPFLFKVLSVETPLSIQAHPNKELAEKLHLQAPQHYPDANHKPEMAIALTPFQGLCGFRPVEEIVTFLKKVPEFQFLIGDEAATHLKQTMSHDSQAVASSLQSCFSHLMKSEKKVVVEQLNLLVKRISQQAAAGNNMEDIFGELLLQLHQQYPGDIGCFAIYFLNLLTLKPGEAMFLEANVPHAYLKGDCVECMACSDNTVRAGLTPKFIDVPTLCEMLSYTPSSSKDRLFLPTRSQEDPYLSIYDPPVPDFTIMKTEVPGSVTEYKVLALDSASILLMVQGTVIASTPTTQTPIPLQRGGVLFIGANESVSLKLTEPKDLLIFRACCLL
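Technique: Diaphorase-driven resazurin-to-resorufin fluorescence, excitation 544, emission 590 nm | Assay system: Human PMI in coupled enzyme assay | Times: Enzyme reaction with compound 20 min at room temperature | Medium: HEPES-buffered pH 7.4 with magnesium and detergent | Reagent: Mannose-6-phosphate 1.0 mM (near-saturating) plus 0.22 mM NADP+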
PMI act: increases human mannose-6-phosphate isomerase activity | P34949 | purified human PMI, coupled resazurin fluorescence, 20 min; stronger effect = higher value; 1 = vehicle control, 0 substrate-free wells | activation factor at 20 µM | 190,000 tested, 0.005% active | AID 1214;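 active means activation factor of 2 or more at 20 µM, relative to plate controls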
Diaphorase act: diaphorase activation or chemical reduction counter-screen | Diaphorase/resazurin coupled assay, resorufin fluorescence, 16 min; stronger effect = higher value; 1 = vehicle wells, 0 = NADH-free wells | activation factor at 20 µM | 190,000 tested, 0.005% active | AID 1229;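 active means diaphorase activity raised at least twofold by the compound at 20 µM; inactive means activation factor below 2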
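Material: purified diaphorase enzyme from Clostridium kluyveri; Also added: 0.114 mM NADH and 0.1 mM resazurin, final amounts; Doses: single compound dose of 20 µM, 1% DMSO final; Times: 16 min enzyme reaction, ambient temperature; Detection: resorufin fluorescence, excitation 544 nm, emission 590 nm; Measure: increased resorufin signal from activators or reducing compounds.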
Tb hexokinase: T. brucei hexokinase 1 inhibition; AID 1430; 220,000 tested, 0.11% active; inhibition, % at 10 µM; recombinant TbHK1, G6PDH-coupled NADH A340;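 active means inhibition of 50% or more in the single-dose primary screen; inactive means inhibition below 50%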
Diaph inh CS: inhibits diaphorase or chemically oxidizes, flagging diaphorase assay artifacts | diaphorase resazurin-to-resorufin fluorescence, NADH, 16 min; bacterial (C. kluyveri) enzyme, not human | inhibition, % at 20 µM | 190,000 tested, 0.69% active | AID 1217;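 active means primary screen inhibition at 20 µM above a set limit, cut at about 50% in these data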
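Detection: fluorescence of resorufin formed from resazurin, Ex 544/Em 590 nm; test system: Clostridium kluyveri diaphorase enzyme; amount: 0.14 U/mL diaphorase, enzyme working solution; times: 16-min room-temperature incubation before reading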
G6PDH CS: inhibits Leuconostoc G6PDH, flagging false hits in G6PDH-based assays | Purified L. mesenteroides G6PDH, diaphorase/resazurin coupled fluorescence, 45 min | inhibition, % at 5 µM | 200,000 tested, 0.12% active | AID 1020; in the data active means inhibition above about 50%
Hits are given with their value; . = inactive; / = no result given. Rows were chosen to be rich in hits. Some 1.1% of all compounds tested hit in one or more screens of this group.

SMILES	PMI act hi M6P	PMI act	Diaphorase act	Tb hexokinase	Diaph inh CS	G6PDH CS
CCO/C=C1/C(=O)N(C(C)=O)c2ccccc21	2.6	.	.	.	.	.
COc1ccc(/C=N/NC(=O)c2nn(-c3ccc(Cl)cc3)c(=O)c3c(N)scc23)cc1	.	.	.	.	50	.
CCCCCCCCCCCCCCCC[n+]1ccc(/C=N/O)cc1	.	.	2	.	.	.
COc1ccc(S(=O)(=O)N=Nc2c(O)[nH]c3ccccc23)cc1	2.5	.	.	.	.	.
COC(=O)c1c(NC(=O)CSc2nnc(-c3ccco3)n2Cc2ccccc2)sc(C)c1C	.	.	.	.	57	.
CC(C)N(C(=O)Nc1ccc2nsnc2c1)C(C)C	.	.	.	.	59.5	51.9
CCC(=O)N(C1=C(NC(C)C)C(=O)c2ccccc2C1=O)C(C)C	.	.	.	.	.	55
CCCCC(=O)Nc1ccc(C(N)=O)cc1	.	.	.	.	.	.
CCN(CC)C(=O)CSc1nc2c(sc(=S)n2-c2ccccc2)c(=O)n1Cc1ccco1	.	.	.	.	50.8	.
Fc1ccc(NC(=S)Nc2cccc3cnccc23)cc1	.	.	.	.	.	51
Cn1c(/N=C/c2c(O)ccc3ccccc23)nc2ccccc21	.	.	.	.	77	.
CC(=O)N(C1=C(N)C(=O)c2ccccc2C1=O)C(C)C	.	.	.	.	.	.
COc1ccc2[nH]c3c(=S)nc[nH]c3c2c1	2.6	.	.	.	.	.
CC(Sc1nc2cc(Cl)ccc2s1)C(=O)Nc1cccc(S(=O)(=O)N2CCOCC2)c1 (configuration not stated)	.	.	.	.	66.3	.
O=c1c(OC2OC(CO)C(O)C(O)C2O)c(-c2ccc(O)c(O)c2)oc2cc(O)cc(O)c12 (configuration not stated)	.	.	.	.	62	.
O=C1CC(c2ccc(F)cc2)CC2=C1C(c1ccc([N+](=O)[O-])o1)Nc1ccccc1N2 (configuration not stated)	/	/	/	.	/	/
CCN(CC)C(=O)CSc1nc2c(sc(=S)n2CC)c(=O)n1-c1ccccc1	.	.	.	.	.	.
CCCCn1c(NC(=O)c2ccco2)c(S(=O)(=O)c2ccc(C)cc2)c2nc3ccccc3nc21	.	.	.	.	69	.
Cc1ccc([N+](=O)[O-])cc1N/C=C1\CCc2ccccc2C1=O	.	.	.	.	58	.
CN(C)S(=O)(=O)c1cccc(NC(=S)Nc2cccc3cnccc23)c1	/	/	/	.	/	/
CCc1ccc2c(c1)c(N=NC1=NC(=O)CS1)c(O)n2CC	.	.	.	.	79	.
O=C(CSc1nnc(NC2CCCCC2)s1)Nc1ccc2c(c1)C(=O)c1ccccc1C2=O	.	.	.	.	.	.
Cc1nc2cc(C(=O)NCc3cccnc3)ccc2n1-c1ccc(F)cc1F	.	.	.	.	.	.
CCOc1ccc2c(c1)/C(=N/N1C(=O)c3ccccc3C1=O)C(=O)N2	.	.	.	.	.	.
CCOC(=O)C(=CNc1cc(C)ccc1-n1cccc1)C(=O)OCC	/	/	/	.	/	/
SMILES	PMI act hi M6P	PMI act	Diaphorase act	Tb hexokinase	Diaph inh CS	G6PDH CS
O=C(CCN1C(=O)C2C3C=CC(C3)C2C1=O)NCCN1CCCc2ccccc21 (configuration not stated)	2.1	.	.	.	.	.
CN(C(=O)Nc1ccc(Cl)cc1Cl)C1CCCC1	.	.	.	.	.	.
CC(C)Nc1nnc(SCC(=O)Nc2ccc3c(c2)C(=O)c2ccccc2C3=O)s1	.	.	.	.	52.5	.
COc1ccc(C(=O)c2ccccc2)cc1	.	.	.	.	.	.
COc1cccc2sc(/N=C/N(C)C)nc12	/	/	/	.	/	/
CC(/C=C/c1ccco1)=N\NC(=O)CNc1ccc2ccccc2c1	.	.	.	.	56	.
Cc1cccc(NC(=O)c2sc3nc(-c4ccccc4)cn3c2C)n1	.	.	.	.	.	.
O=C1NC(c2ccccc2)Nc2c1sc(=S)n2-c1ccccc1 (configuration not stated)	2.2	.	.	.	.	.
NCC12CC3CC(C1)CC(c1ccc(Cl)cc1)(C3)C2	.	.	.	.	.	.
COc1ccc2c(c1)-c1nc(N)sc1CC2	.	.	.	.	60	.

High-throughput results from PubChem BioAssay.
